Rows were chosen to be rich in hits. Some 2.8% of all compounds tested hit in one or more screens of this group.
PAFAH2 FP inh: inhibitors of human PAFAH2 | 340,000 compounds, 0.99% hits | AID 492956 | Q99487 | inhibition, % at 3.39 µM | recombinant PAFAH2, FP-rhodamine activity probe, fluorescence polarization;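 active means inhibition above the mean over all tested compounds plus 3 SD, cut at about 30% in these data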;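 further: inhibitors block probe labeling of enzyme so polarization drops; 0% = enzyme with DMSO and 100% = wells lacking PAFAH2 protein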
PAFAH1B3 FP inh: PAFAH1B3 (human) inhibition; AID 492972; inhibition, % at 3.39 µM; recombinant PAFAH1B3, FP-rhodamine probe, fluorescence polarization; Q15102; 340,000 compounds, 0.28% hits;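 active means inhibition above the screen-wide average of all tested compounds plus 3 SD, cut at about 25% in these data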;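 further: 0% = enzyme with DMSO only and 100% = wells lacking PAFAH1B3 protein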
mABHD4 FP: ABHD4 (mouse) inhibition, primary FP screen | inhibition, % at 8.92 µM | AID 720543 | Q8VD66 | purified mABHD4, FP-Rh probe fluorescence polarization | 370,000 compounds, 0.54% hits;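 active means inhibition exceeding the mean over every tested compound plus 3 SD, cut at about 30% in these data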;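 further: 0% = plate median of compound wells and 100% = S159A mutant with DMSO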
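Assay system: mouse ABHD4 enzyme, wild type / Also added: fluorescent activity-based probe FP-Rh / Doses: single nominal dose of 8.92 µM, 0.89% DMSO final / Timing: 45 min compound pre-incubation plus 60 min probe step, 25 °C / Signal: FP readout, ex 525 nm / em 598 nm / Control set: S159A mutant/DMSO as 100%, compound-well median as 0%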
PAFAH1B2 FP inh: PAFAH1B2 (human) inhibition; P68402; AID 492953; inhibition, % at 3.39 µM; 340,000 compounds, 1.2% hits; recombinant PAFAH1B2, FP-rhodamine activity probe, fluorescence polarization;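 active means inhibition above the mean of all tested compounds plus 3 SD, cut at about 24% in these data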;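 further: 0% = enzyme with DMSO and 100% = wells lacking PAFAH1B2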
pPAFAH FP inh: inhibitors of human plasma PAF acetylhydrolase (pPAFAH). inhibition, % at 3.39 µM. AID 463082. 330,000 compounds, 1.5% hits. recombinant pPAFAH, FP-rhodamine probe fluorescence polarization. Q13093;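 active means inhibition above the mean inhibition across the screen plus 3 SD, cut at about 25% in these data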;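 further: inhibitors block binding of the rhodamine activity-based probe so polarization drops; 0% = enzyme with DMSO and 100% = wells lacking pPAFAH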
Target sequence (Q13093 whole entry, looked up): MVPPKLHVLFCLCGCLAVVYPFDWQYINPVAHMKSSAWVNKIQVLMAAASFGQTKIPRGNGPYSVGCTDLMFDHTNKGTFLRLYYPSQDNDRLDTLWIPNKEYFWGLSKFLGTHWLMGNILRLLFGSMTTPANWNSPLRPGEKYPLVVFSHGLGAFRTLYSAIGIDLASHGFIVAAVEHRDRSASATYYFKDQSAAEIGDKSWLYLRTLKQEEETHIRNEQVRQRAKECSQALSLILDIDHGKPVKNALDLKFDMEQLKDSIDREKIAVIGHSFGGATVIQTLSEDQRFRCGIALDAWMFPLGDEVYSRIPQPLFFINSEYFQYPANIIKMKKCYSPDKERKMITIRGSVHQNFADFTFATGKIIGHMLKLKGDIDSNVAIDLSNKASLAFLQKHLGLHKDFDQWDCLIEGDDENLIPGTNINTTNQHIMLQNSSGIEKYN
HTRA1 inh: inhibitors of human serine peptidase HTRA1 | Q92743 | recombinant HTRA1, FP-rhodamine activity-based probe, fluorescence polarization | inhibition, % at 5.96 µM | 340,000 compounds, 0.5% hits; in the data active means inhibition above about 36%;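 further: 0% = enzyme with DMSO and 100% = wells lacking enzyme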
An asterisk follows results filed as active; / = no result given.

SMILES | PAFAH2 FP inh | PAFAH1B3 FP inh | mABHD4 FP | PAFAH1B2 FP inh | pPAFAH FP inh | HTRA1 inh
O=C(CC1SC(=O)N(c2ccccc2)C1=O)Nc1cccc2ccccc12 (configuration not stated) | 2 | 2 | -8 | -1 | 25* | -5
Cc1ccc(S(=O)(=O)Nc2ccc(-c3nc4ccc(C)cc4s3)cc2)cc1 | -2 | -2 | -19 | -7 | 26* | -49
O=S(=O)(NC1CCCC1)c1ccc(S(=O)(=O)N2CCc3ccccc32)cc1 | 8 | 0 | -15 | 27* | 27* | -38
COC(=O)C1CN(CC(C)C)CCS(=O)(=O)N1Cc1cccc(Cl)c1 (configuration not stated) | / | / | 1 | / | / | /
CC(=O)CC[C@@H]1CC[C@]2(CCCN(C(=O)c3ccc4ccccc4n3)C2)O1 | / | / | 0 | / | / | /
CC(C)(C)OC(=O)NCc1ccccc1/C=C/S(=O)(=O)NCc1ccccc1 | / | / | -1 | / | / | /
N#Cc1nc(COc2ccc(Cl)cc2)oc1NCc1ccc2c(c1)OCO2 | -4 | 3 | -36 | 29* | 2 | -43
CSC(=Cc1ccc(C(=O)c2ccc(C)cc2)n1C)S(C)=O (configuration not stated) | / | / | -4 | / | / | /
O=C(/C=C/c1ccc([N+](=O)[O-])cc1)c1ccco1 | -5 | 2 | -2 | 3 | 4 | 0
CC(=O)Oc1ccc(-c2nc3ccccc3c(=O)o2)cc1 | 19 | 11 | 3 | 3 | -1 | -3
COc1ccc2nc(SCC(N)=O)cc(C)c2c1 | 11 | -4 | 1 | -2 | -8 | 0
CC(C)C[C@@H](CO)N1Cc2nnn(Cc3ccccc3)c2-c2ccccc2S1(=O)=O | / | / | 5 | / | / | /
O=C(COC(=O)c1ccc([N+](=O)[O-])s1)NNC(=O)c1ccccc1 | 36* | 36* | / | 10 | 22 | 32
Nc1[nH]nc2ncc3cc4ccccc4nc3c12 | 1 | 1 | 3 | 1 | 30* | 13
O=[N+]([O-])c1ccccc1N/N=C\c1ccccc1Cl | -4 | -7 | 7 | -5 | -1 | 2
COc1ccc(C=Nc2cccnc2N)cc1 | 4 | 7 | / | -2 | 27* | 24
Cc1ccc(-n2c(SCc3c(Cl)cccc3Cl)nnc2-c2ccco2)cc1 | / | / | -9 | / | / | /
O=c1oc2ccccc2c(Nc2cc3ccccc3cc2O)c1[N+](=O)[O-] | 16 | 10 | 11 | 4 | 27* | 22
O=C(Nc1cccc(-c2nc3ccccc3c(=O)o2)c1)c1ccccc1 | -21 | -18 | -9 | -8 | -13 | -24
Cc1cc(N/N=C/c2c[nH]c3ccccc23)c2ccccc2n1 | 1 | 2 | -2 | -5 | 3 | -4
CCCCCCC/C=C(\C)[C@@H](O)[C@@H](C)C(=O)N1CCC[C@@H]1C(=O)O[C@H](C(=O)O[C@@H](C)C(=O)O)[C@@H](C)CC | / | / | 17 | / | / | /
CCN(CC)c1ccc(C(=O)NNC(=O)CCNC(=O)c2ccccc2)cc1 | 4 | 0 | 6 | 3 | -4 | 1
COCc1nnc(NC(=O)CCCOc2ccccc2)s1 | -2 | 11 | -1 | 2 | 34* | -6
COC(=O)[C@]1(CNC(=O)C(F)(F)F)CC(=O)N(C)[C@@H]1c1ccccc1 | / | / | -2 | / | / | /
O=C(O)C(C(=O)/C=C/c1ccco1)=C1SCCS1 | 12 | 4 | 7 | 6 | 24 | 5
SMILES | PAFAH2 FP inh | PAFAH1B3 FP inh | mABHD4 FP | PAFAH1B2 FP inh | pPAFAH FP inh | HTRA1 inh
OC[C@@H]1CC[C@@H]2O[C@H](CCc3ccc(-c4ccc(F)cc4)cc3)[C@H](n3cc(C4CC4)nn3)C[C@@H]2O1 | / | / | -7 | / | / | /
CCCN1CCS(=O)(=O)N(Cc2cn(Cc3ccc(C)cc3)nn2)C(C(=O)OC)C1 (configuration not stated) | / | / | -3 | / | / | /
O=C(CN(Cc1ccccc1)S(=O)(=O)c1ccc2c(c1)OCCO2)N/N=C/c1ccc(F)cc1 | -5 | 3 | -31 | -1 | 33* | -82
Cc1cc2c(cc1S(=O)(=O)NCc1ccccc1)NC(=O)CO2 | 0 | 0 | 4 | 11 | 8 | 6
CC(C)N(C(=O)Cn1c(-c2ccccc2Cl)nc2ccccc21)c1ccccc1 | 0 | 0 | 0 | 14 | 26* | 1
CCN(CC)S(=O)(=O)c1cccc(C(=O)OCC(=O)NC(C)c2ccccc2)c1 (configuration not stated) | 45* | 5 | -5 | 5 | 27* | 0

High-throughput results (PubChem BioAssay)
